bIAP activator: bovine intestinal alkaline phosphatase activators, primary screen, biochemical, bovine IAP, CDP-star luminescence. alkaline phosphatase, intestinal [Bos taurus]. purified bovine IAP, 30 min; active compounds read high; fold of DMSO-control signal, blank-subtracted. activation factor at 20 µM. 0.17% of 200,000 active. AID 1016, 2008;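 active = activation factor of 2 or more at 20 µM, a signal rise over negative controls twice the positive control's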
bIAP inhibitor: bovine intestinal alkaline phosphatase inhibitors, primary screen, selectivity assay for TNAP inhibitor project, biochemical, bovine IAP, CDP-star luminescence; purified bovine IAP, 30 min; 190,000 tested, under 10 active; inhibition, % at 20 µM; alkaline phosphatase, intestinal [Bos taurus];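 active = over 50% inhibition of intestinal alkaline phosphatase at 20 µM in the single-dose screen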
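Assay system – bovine IAP enzyme · Quantity – bovine IAP at 1/65,000,000 final dilution · Detection – CDP-star luminescence signal · Times – 30 min reaction at room temperature · Also added – CDP-star substrate at 30 µM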
hIAP act: human IAP activators, primary screen, biochemical, luminescence, uHTS | purified human IAP, CDP-Star luminescence, 30 min; active compounds read high; 1 = vehicle-only enzyme, 0 = enzyme-free background | activation factor at 10 µM | 0.16% of 330,000 active;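 active = activation factor of the enzyme at least 2-fold when tested at 20 µM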
Target sequence (P09923 whole entry, looked up): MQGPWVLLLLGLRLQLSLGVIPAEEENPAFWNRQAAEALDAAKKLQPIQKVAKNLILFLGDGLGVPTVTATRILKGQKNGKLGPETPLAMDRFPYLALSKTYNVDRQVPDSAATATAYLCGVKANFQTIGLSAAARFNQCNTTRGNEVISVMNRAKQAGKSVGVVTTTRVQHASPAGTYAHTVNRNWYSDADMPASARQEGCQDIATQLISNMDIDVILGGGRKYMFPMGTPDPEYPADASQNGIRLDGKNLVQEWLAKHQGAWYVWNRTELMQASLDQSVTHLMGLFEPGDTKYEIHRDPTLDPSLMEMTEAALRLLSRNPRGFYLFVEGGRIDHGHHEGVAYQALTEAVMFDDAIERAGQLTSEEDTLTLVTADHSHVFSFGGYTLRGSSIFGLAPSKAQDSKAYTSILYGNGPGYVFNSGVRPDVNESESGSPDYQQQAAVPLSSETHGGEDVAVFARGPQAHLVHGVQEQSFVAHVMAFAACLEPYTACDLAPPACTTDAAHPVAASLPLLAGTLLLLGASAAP
hIAP block: human IAP inhibitors, primary screen, biochemical, luminescence, uHTS. Intestinal-type alkaline phosphatase (Homo sapiens), P09923. purified IAP, CDP-Star luminescence, 30 min. inhibition, % at 10 µM. 0.12% of 330,000 active. AID 2544, 2010;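 active = inhibition reaching a set limit with compound at 10 µM in the primary screen, cut at about 35% in these data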;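 also: plate controls were DMSO wells with enzyme for no effect and no-enzyme buffer wells for full effect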
mIAP activ: activators of mouse IAP, primary screen, biochemical, luminescence, uHTS; intestinal alkaline phosphatase [Mus musculus]; muIAP, CDP-Star luminescence, 30 min; active compounds read high; 1 = vehicle-only enzyme signal, 0 = enzyme-free wells; activation factor at 10 µM; 0.24% of 330,000 active;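 active = activation factor of at least 2 at 20 µM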
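Assay system: mouse IAP enzyme; Reagent: CDP-Star chemiluminescent phosphatase substrate; Compound: DMSO-dissolved test compounds; Incubation: 30 min, room temperature; Technique: luminescence from enzymatic CDP-Star hydrolysis; Controls: DMSO-only wells and no-enzyme negative control.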
mIAP block: inhibitors of mouse IAP, primary screen, biochemical, luminescence, uHTS; intestinal alkaline phosphatase [Mus musculus]; inhibition, % at 10 µM; purified mouse IAP, CDP-Star luminescence, 30 min; AID 2806, 2010; 0.2% of 330,000 active;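 active = inhibition of at least 40% at 10 µM in the primary screen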;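 also: plate controls were DMSO with enzyme for no effect and no enzyme wells for full effect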
mIAP inh conf: inhibitors of mouse IAP, confirmation, biochemical, luminescence, single concentration | shares compounds with mIAP block | 4.7% of 11,000 active | inhibition, % at 10 µM | AID 434971, 2010 | purified mouse IAP, CDP-Star luminescence, 30 min;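 active = inhibition of at least 40% at 10 µM in either of the two replicates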;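 also: plate controls were DMSO wells with enzyme for no effect and buffer wells lacking enzyme for full effect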
Active calls of the source: *; i = inactive; . = not tested or not shown. This is a sample that favours compounds with a hit; in the whole collection about 0.72% have one here.

SMILES | bIAP activator | bIAP inhibitor | hIAP act | hIAP block | mIAP activ | mIAP block | mIAP inh conf
CCOC(=O)C1CCCN(C(=O)c2ccc(NC(=O)CC3SC(N4CCCC4)=NC3=O)cc2)C1 (configuration not stated) | . | . | 0.84 | 16 | 0.96 | 4 | .
Nc1nnnn1CC(=O)N/N=C/c1ccccn1 | . | . | 1.5 | -50 | 1.1 | -12 | .
CC(C)=CCC/C(C)=C/CNC(=O)C[C@H]1C[C@H](C(=O)N2CCCCC2)[C@@]2(C)c3[nH]c4ccc(Cl)cc4c3CCN2C1=O | . | . | . | . | 1.1 | -11 | .
CN(CCO)c1ccc(C=NNc2ccc([N+](=O)[O-])cc2S(=O)(=O)Nc2ccccc2C(=O)O)cc1 | . | . | 0.97 | 2 | 0.54 | 46* | 46*
CCOC(=O)CNC(=O)c1ccc(Br)s1 | . | . | 0.93 | 7 | 1.1 | -5 | .
Cc1ccc(NC(=O)c2ccc3snnc3c2)cc1C | . | . | 1 | -2 | 0.93 | 7 | .
Cc1cc(O)c2c(c1O)C(=O)[C@]13C(=C2O)C(=O)[C@@H]2[C@@H](O)[C@H]1[C@@H]1[C@H](O)[C@H]3C(=O)C3=C(O)c4c(O)cc(C)c(O)c4C(=O)[C@]312 | . | . | 0.95 | 5 | 0.53 | 47* | 41*
O=C(CNC(=S)NC(=O)c1cccs1)c1ccccc1 | 1 | -4 | 0.9 | 10 | 0.8 | 20 | .
Cc1cc(C(=O)N/N=C/c2ccc([N+](=O)[O-])o2)c(C)o1 | . | . | 0.99 | 1 | 0.53 | 47* | 68*
C=C(C)c1cccc(C(C)(C)NC(=O)NCCCN2CCCC2=O)c1 | 1.6 | -61 | 0.83 | 17 | 1.1 | -10 | .
O=C(N/N=C/c1ccc(OC(=O)c2ccccc2Cl)cc1)c1cc(O)cc(O)c1 | . | . | 1 | -4 | 0.53 | 47* | 61*
Cc1ccc(S(=O)(=O)N(C)C[C@@H]2Oc3ccc(NC(=O)Nc4cccc5ccccc45)cc3C(=O)N([C@H](C)CO)C[C@H]2C)cc1 | . | . | 1.1 | -9 | 3.3* | -225 | -113
CCC(C)NC(=O)Nc1ccc2c(c1)N(C)C(=O)c1ccccc1S2 (configuration not stated) | 3.6* | -260 | 1.1 | -6 | 3.4* | -240 | -100
Cc1nn(-c2ccccc2)c(C)c1C(=O)OCc1ccc(C#N)cc1 | . | . | 0.96 | 4 | 0.95 | 4 | .
CCN1/C(=C/C=C/c2oc3ccc(-c4ccccc4)cc3[n+]2CC)Oc2ccc(-c3ccccc3)cc21 | 1.6 | -56 | 1.4 | -36 | 0.35 | 65* | 50*
O=C1/C(=C\c2ccco2)SC(=S)N1C1CCS(=O)(=O)C1 (configuration not stated) | . | . | 1 | 0 | 0.36 | 64* | 71*
COc1cccc(NC(=O)NCCCCc2ccccc2)c1 | . | . | 1.1 | -10 | 2.3* | -127 | -116
C#CCOCCOCCOCCNc1nc(N2CCN(C(=O)CCCCCCCCCCNC(=O)[C@H]([C@@H](C)CC)n3cc(CCCCN=C(N)N)nn3)CC2)nc(N2CCN(C(=O)CCCCCCCCCCNC(=O)[C@H](CO)n3cc(CCCCCN)nn3)CC2)n1 | . | . | 1.4 | -38 | 6.4* | i | i
CCOc1ccc(CCNC(=O)c2cc(-c3ccccc3)c(N3CCOCC3)s2)cc1 | . | . | 1.2 | -20 | 3.2* | -222 | -110
NS(=O)(=O)c1ccc(NC(=S)NC(=O)/C=C/c2ccco2)cc1 | 0.9 | 9 | 0.96 | 4 | 0.092 | 91* | 77*
COc1ccc(NC(=O)Nc2ccc3c(c2)C(=O)N([C@H](C)CO)C[C@H](C)[C@@H](CN(C)S(=O)(=O)c2ccc(F)cc2)O3)cc1 | . | . | 0.96 | 4 | 2.9* | -185 | -101
Cc1cccc(NC(=O)NCCCCc2ccccc2)c1 | . | . | 1.1 | -8 | 2.3* | -132 | -138
CCCOc1ccc(C(=O)NCC(c2ccco2)N(C)C)cc1OC (configuration not stated) | 1 | -1 | 0.98 | 2 | 0.98 | 2 | .
Cc1ccc(CN(C)C(=O)c2cc(S(=O)(=O)N3CCOCC3)ccc2F)o1 | . | . | 0.89 | 11 | 0.99 | 1 | .
COc1ccc(CN2C3CCCC2CC(NC(=O)Nc2ccccc2)C3)cc1 (configuration not stated) | 0.9 | 9 | 0.82 | 18 | 5.3* | -426 | -365
SMILES | bIAP activator | bIAP inhibitor | hIAP act | hIAP block | mIAP activ | mIAP block | mIAP inh conf
O=C1/C(=C\c2ccco2)SC(=S)N1c1ccc(O)cc1 | 0.9 | 8 | 0.99 | 1 | 0.22 | 78* | 77*
O=C(NCc1cccs1)Nc1cccc(Cl)c1 | . | . | 1 | -4 | 1.8 | -84 | .
CCOC(=O)Cn1c(=NC(=O)c2ccc([N+](=O)[O-])s2)sc2ccccc21 | 0.9 | 5 | 1 | -3 | 0.82 | 18 | .
Cn1c(CNc2ccc(Cl)cc2)nc2ccccc21 | 0.6 | 35 | 0.99 | 1 | 1.2 | -16 | .
O=C1/C(=C/C=C/c2ccco2)SC(=S)N1NS(=O)(=O)c1ccccc1 | . | . | 1.2 | -22 | 0.16 | 84* | 91*
CC1CCCC(NC(=S)Nc2ccc(SC(F)F)cc2)C1C (configuration not stated) | 0.8 | 24 | 1.1 | -15 | 8.1* | i | -109
O=C(NCc1ccc(F)cc1)C1CCN(S(=O)(=O)c2ccc3c(c2)OCCCO3)CC1 | 0.7 | 29 | 1 | 0 | 1.1 | -14 | .
O=C(CCCN1C(=O)/C(=C\c2ccco2)SC1=S)Nc1ccc(O)cc1C(=O)O | . | . | 0.79 | 21 | 0.32 | 68* | 75*
CSc1ccc(CN2CCC(n3nccc3NC(=O)CCCc3ccccc3)CC2)cc1 | . | . | 1.8 | -84 | 2.7* | -171 | -126
CCCCCC(=O)N/N=C/c1ccc([N+](=O)[O-])o1 | 0.9 | 8 | 1.2 | -20 | 0.77 | 23 | .
CC(=O)CCN1C(=O)NC2(CCCc3ccccc32)C1=O (configuration not stated) | . | . | 1.3 | -30 | 0.96 | 4 | .
COc1ccc(Cl)cc1NC(=O)C(C)N1CCN(c2ccccn2)CC1 (configuration not stated) | . | . | 1.1 | -7 | 0.98 | 2 | .
Cc1ccc(NC(=O)c2cc(-c3cc(Cl)ccc3O)n[nH]2)cc1C | . | . | 1.9 | -94 | 1 | -3 | .

Bioassay records deposited in PubChem BioAssay by Sanford-Burnham Center for Chemical Genomics.
